Drawing on ChEMBL document CHEMBL3797028, “Novel S1P1 receptor agonists - Part 4: Alkylaminomethyl substituted aryl head groups” (Eur J Med Chem, 2016), this text covers EC50 and Ratio EC50 for 45 compounds.

In general, EC50 refers to the midpoint of the concentration-response curve.

For test [1], the target named is Sphingosine 1-phosphate receptor 1 (Homo sapiens, UniProt P21453). Nature of the test: Agonist activity at human recombinant S1PR1 expressed in CHO cell membranes assessed as [35S]GTPgammaS binding preincubated for 30 mins followed by [35S]GTPgammaS addition measured after 1 hr by topcount analysis. In general terms: GTPγS resists hydrolysis and so accumulates on activated G proteins.
Sphingosine 1-phosphate receptor 1, sequence (P21453 whole entry): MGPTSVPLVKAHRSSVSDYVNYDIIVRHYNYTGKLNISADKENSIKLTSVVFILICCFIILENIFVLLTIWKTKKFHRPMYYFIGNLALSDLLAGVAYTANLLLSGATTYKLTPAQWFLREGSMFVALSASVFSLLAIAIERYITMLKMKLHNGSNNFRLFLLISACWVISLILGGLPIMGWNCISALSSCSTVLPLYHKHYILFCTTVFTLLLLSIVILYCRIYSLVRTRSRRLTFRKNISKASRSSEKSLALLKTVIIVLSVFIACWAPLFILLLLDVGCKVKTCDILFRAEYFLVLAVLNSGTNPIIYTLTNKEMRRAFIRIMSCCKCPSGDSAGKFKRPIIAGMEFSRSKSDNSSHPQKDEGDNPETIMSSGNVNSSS

In test [2] the target is Sphingosine 1-phosphate receptor 3 (Homo sapiens, UniProt Q99500). Nature of the test: Agonist activity at human recombinant S1PR3 expressed in CHO cell membranes assessed as [35S]GTPgammaS binding preincubated for 30 mins followed by [35S]GTPgammaS addition measured after 1 hr by topcount analysis. The test is classed as functional. The method in brief:
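Membranes from CHO cells expressing recombinant human S1P1 or S1P3 were used. Buffer was 20 mM Hepes pH 7.4, 100 mM NaCl, 5 mM MgCl2, 0.1% fatty-acid-free BSA, 2.5% DMSO and 50 pM 35S-GTPgammaS. GDP was […] for S1P3. Compound was preincubated 30 min at rt, then incubated 1 h at rt with 35S-GTPgammaS. Bound label was collected by filtration and counted. Specific binding was taken against 10 uM S1P. EC50 was the 50%-of-specific-binding concentration, reported as the geometric mean of at least three independent duplicate runs.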

Test [3] can be described thus: Selectivity ratio of EC50 for human recombinant S1PR3 expressed in CHO cell membranes to EC50 for human recombinant S1PR1 expressed in CHO cell membranes. The format is cell-based. The method in brief: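 Compound and membranes are pre-incubated 30 min at rt, then incubated 1 h at rt, filtered and counted. EC50 is the concentration giving 50% of S1P-defined specific binding, as the geometric mean of ≥3 independent duplicate runs. Ratio = EC50 S1PR3/EC50 S1PR1.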

A value given as a limit tells only on which side of the number the result lay.

Sphingosine 1-phosphate receptor 3, sequence (Q99500 whole entry): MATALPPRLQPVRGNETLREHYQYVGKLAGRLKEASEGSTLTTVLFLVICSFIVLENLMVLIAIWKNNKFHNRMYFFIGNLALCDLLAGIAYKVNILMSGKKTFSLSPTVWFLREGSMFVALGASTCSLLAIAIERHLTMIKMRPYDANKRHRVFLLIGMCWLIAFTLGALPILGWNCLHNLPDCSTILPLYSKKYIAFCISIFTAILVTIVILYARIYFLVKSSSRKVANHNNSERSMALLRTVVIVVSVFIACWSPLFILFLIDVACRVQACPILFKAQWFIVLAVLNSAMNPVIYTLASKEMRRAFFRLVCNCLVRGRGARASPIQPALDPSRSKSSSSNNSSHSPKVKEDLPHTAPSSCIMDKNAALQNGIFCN

For the compound `CCc1cc(-c2noc(-c3cc(C)c(CN(C)C)c(C)c3)n2)cc(C)c1OC[C@@H](O)CNC(=O)CO`, the EC50 was 69 nM in test [1] and 5500 nM in test [2]. Further, the Ratio EC50 in test [3] was more than 80.
On the same counts, the results for `CCCN(C)Cc1cc(C)cc(-c2nc(-c3cc(C)c(OC[C@@H](O)CNC(=O)CO)c(CC)c3)no2)c1` are 4.1 nM, 380 nM and 93.
Taken in the same sequence, the figures for `CCc1cc(-c2noc(-c3cc(C)c(CN(C)CC)s3)n2)cc(C)c1OC[C@@H](O)CNC(=O)CO` were 1.3 nM, 150 nM and 115.
On the same counts, the results for `CCCN(C)Cc1sc(-c2nc(-c3cc(C)c(OC[C@@H](O)CNC(=O)CO)c(CC)c3)no2)c(C)c1C` are 14 nM, 370 nM and 26.
As to `CCc1cc(-c2nc(-c3cc(C)c(OC[C@@H](O)CNC(=O)CO)c(CC)c3)no2)ccc1CN(CC)CC`, the EC50 in test [1] is 1 nM; in test [2], 210 nM. Moreover, the Ratio EC50 in test [3] amounted to 210.
As to `CCCNCc1cccc(-c2nc(-c3cc(C)c(OC[C@@H](O)CNC(=O)CO)c(CC)c3)no2)c1`, the results for the EC50 in test [1] and in test [2] were 305 nM and more than 10000 nM, respectively. Further, the Ratio EC50 in test [3] was more than 33.
Taken in the same sequence, the figures for `CCCN(C)Cc1cc(-c2nc(-c3cc(C)c(OC[C@@H](O)CNC(=O)CO)c(CC)c3)no2)cc(C)n1` were 8.5 nM, 870 nM and 102.
Taken in the same sequence, the figures for `CCc1cc(-c2noc(-c3ccc(CN(C)C)s3)n2)cc(C)c1OC[C@@H](O)CNC(=O)CO` were 5.4 nM, more than 10000 nM and more than 1850.
On the same counts, the results for `CCCCN(C)Cc1ccc(-c2nc(-c3cc(C)c(OC[C@@H](O)CNC(=O)CO)c(CC)c3)no2)cc1C` are 5.3 nM, 350 nM and 66.
For `CCc1cc(-c2noc(-c3ccc(CN4CCCC4)c(C)c3)n2)cc(C)c1OC[C@@H](O)CNC(=O)CO`, the EC50 stood at 50 nM in test [1] and 3100 nM in test [2]. For the same compound, in test [3], the Ratio EC50 was found to be 62.
On to `CCc1cc(-c2noc(-c3ccc(CN(C)CC)s3)n2)cc(C)c1OC[C@@H](O)CNC(=O)CO`, for which the EC50 is 6.8 nM in test [1] and 4600 nM in test [2]. Further, the Ratio EC50 in test [3] is 676.
On the same counts, the results for `CCCN(C)Cc1sc(-c2nc(-c3cc(C)c(OC[C@@H](O)CNC(=O)CO)c(CC)c3)no2)cc1C` are 0.6 nM, 120 nM and 200.
As to `CCc1cc(-c2noc(-c3cc(C)nc(CN(C)C)c3)n2)cc(C)c1OC[C@@H](O)CNC(=O)CO`, the EC50 in test [1] is 40 nM; in test [2], more than 10000 nM. Besides, in test [3], the Ratio EC50 is more than 250.
With `CCc1cc(-c2noc(-c3ccc(CNC)cc3)n2)cc(C)c1OC[C@@H](O)CNC(=O)CO`, the EC50 in test [1] was 2090 nM; in test [2] it was more than 10000 nM. The Ratio EC50 in test [3] was more than 4.8.
Taken in the same sequence, the figures for `CCc1cc(-c2noc(-c3ccc(C)c(CNCC(C)C)c3)n2)cc(C)c1OC[C@@H](O)CNC(=O)CO` were 2350 nM, more than 10000 nM and more than 4.
Consider `CCc1cc(-c2noc(-c3ccc(CN(C)C)c(C)c3)n2)cc(C)c1OC[C@@H](O)CNC(=O)CO`, for which the EC50 in test [2] worked out at 3200 nM.
In the case of `CCc1cc(-c2noc(-c3cc(C)c(C=O)s3)n2)cc(C)c1OC[C@@H](O)CNC(=O)CO`, the concentration giving a half-maximal response (EC50) was 26 nM in test [1] and more than 10000 nM in test [2].
`CCCN(C)Cc1sc(-c2nc(-c3cc(C)c(OC[C@@H](O)CNC(=O)CO)c(CC)c3)no2)cc1CC`: the EC50 in test [1] was 0.5 nM; in test [2], 20 nM. Moreover, the Ratio EC50 in test [3] is 40.
Taken in the same sequence, the figures for `CCc1cc(-c2noc(-c3cc(CN(C)CC(C)C)cc(C(C)C)c3)n2)cc(C)c1OC[C@@H](O)CNC(=O)CO` were 1.1 nM, 1.4 nM and less than 2.
As for `CCc1cc(-c2noc(-c3cc(C)nc(CN(CC)CC)c3)n2)cc(C)c1OC[C@@H](O)CO`, the EC50 in test [1] worked out at 110 nM.
For the compound `CCc1cc(-c2noc(-c3ccc(CN(C)C)cc3)n2)cc(C)c1OC[C@@H](O)CNC(=O)CO`, the EC50 is 160 nM in test [1] and more than 10000 nM in test [2]. In addition, the Ratio EC50 in test [3] was more than 62.
On the same counts, the results for `CCc1cc(-c2noc(-c3cc(CN(C)CC(C)C)ccc3C)n2)cc(C)c1OC[C@@H](O)CNC(=O)CO` are 490 nM, more than 10000 nM and more than 20.
Taken in the same sequence, the figures for `CCc1cc(-c2noc(-c3ccc(CN(C)CC)c(C)c3)n2)cc(C)c1OC[C@@H](O)CNC(=O)CO` were 14 nM, 910 nM and 65.
On the same counts, the results for `CCCN(C)Cc1cc(-c2nc(-c3cc(C)c(OC[C@@H](O)CNC(=O)CO)c(CC)c3)no2)ccc1C` are 305 nM, 4300 nM and 14.
`CCc1cc(-c2noc(-c3cc(C)c(CN(C)CCO)s3)n2)cc(C)c1OC[C@@H](O)CNC(=O)CO`: the EC50 in test [1] amounted to 2.8 nM; in test [2], 1700 nM. Besides, in test [3], the Ratio EC50 came out at 607.
`CCc1cc(-c2nc(-c3cc(C)c(CCC(=O)NCCO)c(CC)c3)no2)cnc1N(C)C(C)C`: the EC50 in test [1] turned out to be 5.1 nM.
As for `CCCCN(C)Cc1sc(-c2nc(-c3cc(C)c(OC[C@@H](O)CNC(=O)CO)c(CC)c3)no2)cc1C`, the EC50 turned out to be 0.7 nM in test [1] and 120 nM in test [2]. Also, the Ratio EC50 in test [3] is 171.
Regarding `CCc1cc(-c2noc(-c3ccc(C)c(CN(C)CC)c3)n2)cc(C)c1OC[C@@H](O)CNC(=O)CO`, the 50% effective concentration (EC50) in test [1] came out at 285 nM; in test [2], 9000 nM. Moreover, the Ratio EC50 in test [3] worked out at 32.
Taken in the same sequence, the figures for `CCc1cc(-c2noc(-c3sc(CN(C)CC(C)C)c(C)c3C)n2)cc(C)c1OC[C@@H](O)CNC(=O)CO` were 55 nM, 2300 nM and 42.
Taken in the same sequence, the figures for `CCc1cc(CN(C)CC(C)C)cc(-c2nc(-c3cc(C)c(OC[C@@H](O)CNC(=O)CO)c(CC)c3)no2)c1` were 1.1 nM, 8 nM and 7.
Taken in the same sequence, the figures for `CCNCc1ccc(-c2nc(-c3cc(C)c(OC[C@@H](O)CNC(=O)CO)c(CC)c3)no2)s1` were 293 nM, more than 10000 nM and more than 34.
For `CCc1cc(-c2noc(-c3ccc(CNC(C)C)s3)n2)cc(C)c1OC[C@@H](O)CNC(=O)CO`, the EC50 in test [1] was 203 nM; in test [2], more than 10000 nM. The Ratio EC50 in test [3] was more than 49.
Consider `CCc1cc(-c2nc(-c3cc(C)c(OC[C@@H](O)CNC(=O)CO)c(CC)c3)no2)ccc1CN(C)CC`, for which the results for the EC50 in test [1] and in test [2] were 1 nM and 100 nM, respectively. For the same compound, in test [3], the Ratio EC50 was 100.
As to `CCc1cc(-c2noc(-c3cc(C)cc(CNCC(C)C)c3)n2)cc(C)c1OC[C@@H](O)CNC(=O)CO`, the EC50 amounted to 15 nM in test [1] and 2100 nM in test [2]. In test [3], the Ratio EC50 amounted to 140.
Taken in the same sequence, the figures for `CCc1cc(-c2noc(-c3ccc(CN(CC)CC)c(C)c3)n2)cc(C)c1OC[C@@H](O)CNC(=O)CO` were 10 nM, 560 nM and 56.
On the same counts, the results for `CCc1cc(-c2noc(-c3cc(C)nc(CN(CC)CC)c3)n2)cc(C)c1OC[C@@H](O)CNC(=O)CO` are 45 nM, 8100 nM and 180.
On the same counts, the results for `CCc1cc(-c2noc(-c3cccc(CNC)c3)n2)cc(C)c1OC[C@@H](O)CNC(=O)CO` are 190 nM, more than 10000 nM and more than 53.
Turning to `CCCCN(C)Cc1cc(-c2nc(-c3cc(C)c(OC[C@@H](O)CNC(=O)CO)c(CC)c3)no2)cc(C)n1`, the figures for the EC50 in test [1] and in test [2] were 4.3 nM and 1500 nM, respectively. In test [3], the Ratio EC50 worked out at 349.
On the same counts, the results for `CCc1cc(-c2noc(-c3ccc(CN(C)C)cc3C)n2)cc(C)c1OC[C@@H](O)CNC(=O)CO` are 230 nM, more than 10000 nM and more than 43.
Taken in the same sequence, the figures for `CCc1cc(-c2noc(-c3cc(C)nc(CN4CCCC4)c3)n2)cc(C)c1OC[C@@H](O)CNC(=O)CO` were 95 nM, more than 10000 nM and more than 105.
On the same counts, the results for `CCc1cc(-c2nc(-c3cc(C)c(OC[C@@H](O)CNC(=O)CO)c(CC)c3)no2)sc1CN(C)C` are 0.3 nM, 45 nM and 150.
In the case of `CCCCN(C)Cc1cc(-c2nc(-c3cc(C)c(OC[C@@H](O)CNC(=O)CO)c(CC)c3)no2)ccc1C`, the concentration giving a half-maximal response (EC50) stood at 310 nM in test [1] and 2900 nM in test [2]. In addition, the Ratio EC50 in test [3] worked out at 9.
Taken in the same sequence, the figures for `CCc1cc(-c2noc(-c3cc(C)c(CNC)s3)n2)cc(C)c1OC[C@@H](O)CNC(=O)CO` were 14 nM, more than 10000 nM and more than 714.
With `CCc1cc(-c2noc(-c3ccc(C)c(CN(C)C)c3)n2)cc(C)c1OC[C@@H](O)CNC(=O)CO`, the EC50 is 385 nM in test [1] and more than 10000 nM in test [2]. Moreover, the Ratio EC50 in test [3] is more than 26.
Regarding `CCc1cc(-c2nnc(-c3cc(C)nc(N(CC)CC)c3)o2)cc(C)c1OC[C@@H](O)CNC(=O)CO`, the EC50 in test [1] stood at 7.9 nM.
